Test results from ChEMBL document CHEMBL4311988, “Identification of novel non-nucleoside vinyl-stilbene analogs as potent norovirus replication inhibitors with a potential host-targeting mechanism” (Eur J Med Chem, 2019).
Calls of active or inactive are those of the source. No cut-off for these calls is given here.

How the values were obtained:
Norovirus [1] = test: Antiviral activity against human norovirus infected in human HG23 cells assessed as inhibition of viral replication at 10 uM after 3 days by qRT-PCR analysis relative to control; format: functional; set-up: scale not given: the % may be the effect or the level left
[2] = Cytotoxicity against human HG23 cells assessed as cell viability at 10 uM after 3 days by tetrazolium dye based assay relative to control; conditions: read-out: Activity
Procedure, shortened: (§1)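 HG23 cells were treated with DMSO or compound for 3 days, at 10 μM for single-point testing or across a dose range for CC50. Viability was read with a tetrazolium salt (EZ-CYTOX) reagent. Values are means of the most representative triplicate experiment with standard deviations.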

[3] = Cytotoxicity against human HG23 cells assessed as reduction in cell viability after 3 days by tetrazolium dye based assay; procedure, shortened: as §1
Norovirus [4] = test: Antiviral activity against human norovirus infected in human HG23 cells assessed as inhibition of viral replication after 3 days by qRT-PCR analysis; format: functional, organism-based; conditions: HG23, 72 h
[5] = Therapeutic index, ratio of CC50 for cytotoxicity against human HG23 cells harboring human norovirus replicons to EC50 for antiviral activity against norovirus infected in human HG23 cells; format: toxicity, cell-based; conditions: read-out: Ratio CC50/EC50
Norovirus [6] = test: Antiviral activity against human norovirus infected in HG23 cells assessed as inhibition of neomycin phosphotransferase protein expression after 5 days by Western blot analysis; format: functional, organism-based; conditions: HG23, 120 h
Norovirus GII.4 = test: Inhibition of norovirus GII.4 RNA-dependent RNA polymerase using poly(C)RNA as substrate incubated for 10 mins and measured after 15 mins by picogreen staining based assay
Procedure, shortened: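 Recombinant human norovirus GII.4 Sydney 2012 RdRp (400 ng) was preincubated with compound (10 μM) or DMSO (0.5% v/v) for 10 min at 25 °C. It was then added to 5 μM rGTP, 6 μg/mL poly(C), 2.5 mM MnCl₂, 5 mM DTT, 0.01% BSA and 0.005% Tween 20 in 20 mM Tris-HCl pH 7.5. After 15 min at 25 °C, reactions were stopped with 10 mM EDTA and dsRNA quantified by PicoGreen fluorescence (ex 480/em 520). Two independent experiments were run in triplicate.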

[7] = Metabolic stability in human liver microsomes assessed as compound remaining at 1 uM preincubated for 5 mins followed by NADPH addition and measured after 30 mins by LC-MS/MS analysis relative to control; format: ADME, Microsome; conditions: read-out: Stability
Procedure, shortened: (§2)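 Human or mouse liver microsomes (0.5 mg/ml) in 0.1 M phosphate buffer pH 7.4 were preincubated with compound at 1 μM for 5 min at 37 °C. An NADPH regeneration system was then added or omitted, and incubation continued 30 min at 37 °C. Reactions were stopped with acetonitrile containing internal standard. Parent compound remaining was measured by LC-MS/MS (C18 column, 0.1% formic acid water/acetonitrile).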

[8] = Metabolic stability in human liver microsomes assessed as compound remaining at 1 uM after 30 mins in absence of NADPH by LC-MS/MS analysis relative to control; format: ADME, Microsome; conditions: read-out: Stability; procedure, shortened: as §2
[9] = Metabolic stability in mouse liver microsomes assessed as compound remaining at 1 uM preincubated for 5 mins followed by NADPH addition and measured after 30 mins in presence of NADPH relative to control; format: ADME, Microsome; conditions: read-out: Stability; procedure, shortened: as §2
[10] = Metabolic stability in mouse liver microsomes assessed as compound remaining at 1 uM after 30 mins in absence of NADPH by LC-MS/MS analysis relative to control; format: ADME, Microsome; conditions: read-out: Stability; procedure, shortened: as §2
Murine norovirus 1 = test: Antiviral activity against MNV-1 infected in mouse RAW264.7 cells at 0.05 to 10 uM after 48 hrs by crystal violet staining based assay; format: functional, cell-based
Feline calicivirus = test: Antiviral activity against feline calicivirus- infected in cat CRFK cells at >5 uM after 48 hrs by crystal violet staining based assay; format: functional, organism-based
[11] = target: T1, Nuclear factor erythroid 2-related factor 2 (Homo sapiens) (UniProt Q16236); test: Activation of NRF2 pathway in human HG23 cells transfected with human norovirus at 10 uM after 72 hrs by dual-luciferase reporter gene assay; format: cell-based
T1 sequence (whole entry): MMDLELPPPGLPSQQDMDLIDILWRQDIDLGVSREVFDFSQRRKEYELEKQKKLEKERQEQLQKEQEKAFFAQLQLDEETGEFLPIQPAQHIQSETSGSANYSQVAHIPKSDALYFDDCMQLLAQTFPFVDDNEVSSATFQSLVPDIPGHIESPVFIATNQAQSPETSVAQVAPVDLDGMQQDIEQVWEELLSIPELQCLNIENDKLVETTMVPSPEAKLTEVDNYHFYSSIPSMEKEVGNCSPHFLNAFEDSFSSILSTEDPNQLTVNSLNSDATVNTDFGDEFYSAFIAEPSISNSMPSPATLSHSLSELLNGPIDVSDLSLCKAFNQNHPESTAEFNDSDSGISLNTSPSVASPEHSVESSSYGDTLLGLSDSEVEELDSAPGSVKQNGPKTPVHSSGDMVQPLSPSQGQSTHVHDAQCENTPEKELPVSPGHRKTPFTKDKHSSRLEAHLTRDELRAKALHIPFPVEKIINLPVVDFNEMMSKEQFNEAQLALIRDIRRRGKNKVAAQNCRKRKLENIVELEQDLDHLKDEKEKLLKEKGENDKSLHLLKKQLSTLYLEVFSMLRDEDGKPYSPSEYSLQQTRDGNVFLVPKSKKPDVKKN
Procedure, shortened: (§3)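 HG23 cells carrying the NV replicon were transfected with a Cignal finder reporter array and then given DMSO or 10 μM test compound for 72 h. Luciferase activity for each pathway was read with a dual-luciferase reagent.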

[12] = target: T2, Heat shock factor protein 1 (Homo sapiens) (UniProt Q00613); test: Activation of HSF-1 in human HG23 cells transfected with human norovirus at 10 uM after 72 hrs by dual-luciferase reporter gene assay; format: cell-based; procedure, shortened: as §3
T2 sequence (whole entry): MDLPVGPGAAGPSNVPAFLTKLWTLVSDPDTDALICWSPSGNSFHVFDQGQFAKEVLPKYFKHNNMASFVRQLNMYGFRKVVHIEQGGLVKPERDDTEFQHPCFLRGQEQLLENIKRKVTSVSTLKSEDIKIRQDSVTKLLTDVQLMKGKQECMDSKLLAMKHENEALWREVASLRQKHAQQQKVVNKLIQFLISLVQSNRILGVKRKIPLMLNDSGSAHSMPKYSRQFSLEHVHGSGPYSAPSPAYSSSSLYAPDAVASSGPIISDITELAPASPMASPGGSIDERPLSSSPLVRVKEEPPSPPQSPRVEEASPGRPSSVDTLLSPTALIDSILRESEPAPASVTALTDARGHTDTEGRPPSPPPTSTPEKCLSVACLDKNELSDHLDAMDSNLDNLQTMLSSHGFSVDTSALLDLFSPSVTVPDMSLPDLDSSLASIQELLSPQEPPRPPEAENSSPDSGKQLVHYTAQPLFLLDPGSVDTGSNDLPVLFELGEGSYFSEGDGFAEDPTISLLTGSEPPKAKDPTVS

[13] = target: T2, Heat shock factor protein 1 (Homo sapiens); test: Activation of HSF-1 in human HG23 cells transfected with human norovirus after 72 hrs by dual-luciferase reporter gene assay; format: cell-based; procedure, shortened: as §3

## C=Cc1c(OC)cc(/C=C/c2ccc(C(=O)N3CCN(Cc4ccc(C(F)(F)F)cc4)CC3)cc2)cc1OC
Norovirus [1]
  Activity: 4.2%
[2]
  viability at 72 h, 10 µM: 105%
[3]
  CC50 at 72 h: > 100000 nM
Norovirus [4]
  EC50: 2430 nM
[5]
  selectivity ratio: > 41.2
Norovirus [6]
  EC50: 800 nM
Norovirus GII.4
  inhibition: inactive
[7]
  remaining at 0.5 h, 1 µM: 89.1%
[8]
  remaining at 0.5 h, 1 µM: 94.3%
[9]
  remaining at 0.5 h, 1 µM: 70.5%
[10]
  remaining at 0.5 h, 1 µM: 99.2%
Murine norovirus 1
  Activity: inactive
Feline calicivirus
  Activity: Active
[11]
  Activity: Active
[12]
  Activity: Active
[13]
  Activity: Dose-dependent effect
